Consider three compounds from ChEMBL document CHEMBL2146476, “Discovery of selective glucocorticoid receptor modulator MK-5932” (Bioorg Med Chem, 2011).

For orientation: Emax means the size of the effect at its maximum, as opposed to the concentration needed. As a reminder, the Ki is the dissociation constant of the complex between target and ligand, obtained from inhibition or displacement.

In data set [1] the target is T1, Glucocorticoid receptor (Homo sapiens) (UniProt P04150).
T1 sequence (whole entry): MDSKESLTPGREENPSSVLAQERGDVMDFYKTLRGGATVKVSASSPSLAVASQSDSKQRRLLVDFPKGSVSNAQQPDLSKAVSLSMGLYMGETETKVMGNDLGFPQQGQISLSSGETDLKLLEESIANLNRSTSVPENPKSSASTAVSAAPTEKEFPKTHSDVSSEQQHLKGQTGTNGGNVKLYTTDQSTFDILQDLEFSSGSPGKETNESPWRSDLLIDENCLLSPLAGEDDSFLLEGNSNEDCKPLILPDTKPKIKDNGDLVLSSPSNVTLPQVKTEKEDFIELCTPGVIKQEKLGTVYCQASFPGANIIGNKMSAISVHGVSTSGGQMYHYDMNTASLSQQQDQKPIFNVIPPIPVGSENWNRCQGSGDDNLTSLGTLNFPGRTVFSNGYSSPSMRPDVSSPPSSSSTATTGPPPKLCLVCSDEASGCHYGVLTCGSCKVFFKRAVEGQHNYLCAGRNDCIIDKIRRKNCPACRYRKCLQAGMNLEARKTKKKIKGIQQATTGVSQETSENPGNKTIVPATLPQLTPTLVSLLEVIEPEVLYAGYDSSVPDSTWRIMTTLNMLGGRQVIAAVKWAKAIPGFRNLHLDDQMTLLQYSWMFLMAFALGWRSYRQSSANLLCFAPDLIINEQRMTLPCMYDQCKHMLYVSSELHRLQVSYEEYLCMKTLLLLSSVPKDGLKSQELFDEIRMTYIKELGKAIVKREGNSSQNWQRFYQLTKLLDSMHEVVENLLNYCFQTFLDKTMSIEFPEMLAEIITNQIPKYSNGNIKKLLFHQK
The data set can be described thus: Transrepression activity at glucocorticoid receptor in human LPS and TPA-stimulated U937 cells assessed as effect on glucocorticoid-induced TNFalpha repression by beta lactamase reporter gene assay relative to dexamethasone. In kind it is cell-based. As to conditions: U-937. In a few lines:
(§1)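 U937 cells stably carrying a β-lactamase reporter driven by the human TNF-α promoter (-1083 to +182), in 5% charcoal-stripped FBS. Stimulated with 1 µg/mL LPS plus 50 ng/mL TPA, compound exposure 16 h. β-Lactamase read out. Activity expressed as percent of the span between DMSO and 100 nM dexamethasone controls. Mean of at least three runs.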
(In general: A reporter such as luciferase makes a cellular process visible.)

For data set [2], the system named is Rattus norvegicus. The experiment in a line: Toxicity in oxazolone-induced Sprague-Dawley rat chronic dermatitis model assessed as increase in plasma insulin level at 0.3 to 60 mg/kg, po qd administered after 7 days of oxazolone sensitization measured after 4 to 5 hrs last post treatment on day 14. To be noted: in vivo. Set-up: route oral. In kind it is organism-based. An outline of the steps:
(§2)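 Intact 6-month-old female Sprague-Dawley rats sensitized with oxazolone on ventral abdomen on Day 0. One randomly selected ear challenged with oxazolone on Days 7 and 9, other ear given vehicle. Daily oral dosing for 7 d from Day 7, with 6-methylprednisolone or DEX as positive controls. Blood taken ~4-5 h after last dose for plasma insulin. Inflammation read as inter-ear thickness difference.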

Data set [3] relates to Liver microsomes. The experiment in a line: Drug metabolism in rat liver microsomes assessed as metabolite M2 level up to 50 mins by LC-MS analysis. The format is ADME, Microsome. A general note: Liver microsomes are vesicles of endoplasmic reticulum, rich in cytochrome P450 enzymes.
The subject of data set [4] is Rattus norvegicus. The data set can be described thus: Antiinflammatory activity in oxazolone-induced Sprague-Dawley rat chronic dermatitis model at 0.3 to 60 mg/kg, po qd administered after 7 days of oxazolone sensitization measured after 4 to 5 hrs last post treatment on day 14. In kind it is functional, organism-based. In a few lines:
as §2

Data set [5] relates to Liver microsomes. The experiment in a line: Drug metabolism in rat liver microsomes assessed as metabolite M1 level up to 50 mins by LC-MS analysis. The format is ADME, Microsome.
In data set [6] the target is T1, Glucocorticoid receptor (Homo sapiens). The data set can be described thus: Transactivation activity at GR-mediated modulation of MMTV promoter activity in human HeLa cells transfected with luciferase gene linked to MMTV promoter after 16 hrs by luciferase reporter gene assay relative to dexamethasone. In kind it is cell-based. An outline of the steps:
(§3)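 HeLa or A549 cells transiently transfected with a luciferase reporter under the MMTV promoter (two GREs), in 10% charcoal-stripped FBS. Compound exposure 16 h, then luciferase measured. Activity expressed as percent of the span between DMSO and dexamethasone controls. Mean of at least three runs.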

The next data set deals with T2, Glucocorticoid receptor (Homo sapiens, UniProt P04150).
T2 sequence (P04150 whole entry): T1 sequence (whole entry)
The experiment in a line: Displacement of [3H]-dexamethasone from human full length GR expressed in insect Sf21 cells. In a few lines:
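Human full-length GR expressed in insect cells, incubated with compound and 3H-dexamethasone overnight at 4 °C. Bound radioactivity quantified after filtration capture. Nonspecific binding defined with excess unlabelled dexamethasone. Mean of at least two runs.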
For orientation: Loss of bound radioactivity is the signal in a displacement assay; it reports binding, not function.

The target of data set [7] is T1, Glucocorticoid receptor (Homo sapiens). The data set can be described thus: Transactivation activity at GR-mediated modulation of MMTV promoter activity in human A549 cells transfected with luciferase gene linked to MMTV promoter after 16 hrs by luciferase reporter gene assay. The format is cell-based. In a few lines:
as §3

The subject of data set [8] is Liver microsomes. The data set can be described thus: Drug metabolism in human liver microsomes assessed as metabolite M1 level up to 50 mins by LC-MS analysis. The format is ADME, Microsome.
For data set [9], the system named is Liver microsomes. The data set can be described thus: Drug metabolism in rat liver microsomes assessed as metabolite M3 level up to 50 mins by LC-MS analysis. In kind it is ADME, Microsome.
In data set [10] the test system is Liver microsomes. The experiment in a line: Drug metabolism in human liver microsomes assessed as metabolite M2 level up to 50 mins by LC-MS analysis. The format is ADME, Microsome.
Data set [11] deals with Liver microsomes. The experiment in a line: Drug metabolism in human liver microsomes assessed as metabolite M3 level up to 50 mins by LC-MS analysis. The format is ADME, Microsome.
Data set [12] concerns the target T1, Glucocorticoid receptor (Homo sapiens). The experiment in a line: Transactivation activity at GR-mediated modulation of MMTV promoter activity in human A549 cells transfected with luciferase gene linked to MMTV promoter after 16 hrs by luciferase reporter gene assay relative to dexamethasone. The format is cell-based. In a few lines:
as §3

Data set [13] has the same target. The experiment in a line: Transactivation activity at GR-mediated modulation of MMTV promoter activity in human HeLa cells transfected with luciferase gene linked to MMTV promoter after 16 hrs by luciferase reporter gene assay. In kind it is cell-based. An outline of the steps: as §3
Data set [14] has the same target. The data set can be described thus: Transrepression activity at glucocorticoid receptor in human LPS and TPA-stimulated U937 cells assessed as effect on glucocorticoid-induced TNFalpha repression by beta lactamase reporter gene assay. The format is cell-based. To be noted: U-937. An outline of the steps:
as §1

In data set [15] the test system is Rattus norvegicus. The experiment in a line: Toxicity in oxazolone-induced Sprague-Dawley rat chronic dermatitis model assessed as increase in plasma insulin level at 0.5 to 5 mg/kg, po qd administered after 7 days of oxazolone sensitization measured after 4 to 5 hrs last post treatment on day 14. In kind it is organism-based. Set-up: route oral. To be noted: in vivo. An outline of the steps: as §2

For data set [16], the system named is Rattus norvegicus. The experiment in a line: Antiinflammatory activity in oxazolone-induced Sprague-Dawley rat chronic dermatitis model at 0.5 to 5 mg/kg, po qd administered after 7 days of oxazolone sensitization measured after 4 to 5 hrs last post treatment on day 14. In kind it is functional, organism-based. In a few lines:
as §2

Data set [17] in a line: Drug uptake in oxazolone-induced Sprague-Dawley rat chronic dermatitis model at 15 mg/kg, po. The format is ADME, organism-based. Also on record: dose 15 mg/kg, route oral. As to conditions: in vivo, read-out: Drug uptake. In a few lines: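 Exposure measured in female Sprague-Dawley rats in the oxazolone chronic dermatitis model: sensitization Day 0, ear challenge Days 7 and 9, daily oral dosing for 7 d from Day 7. Exposure expressed as µM h. Blood collected ~4-5 h after last dose.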

Data set [18] concerns Rattus norvegicus. The data set can be described thus: Drug metabolism in oxazolone-induced Sprague-Dawley rat chronic dermatitis model assessed as 2-fluoro-6-(2-((4aS,5R)-1-(4-fluorophenyl)-5-hydroxy-4a-methyl-1,4,4a,5,6,7-hexahydrocyclopenta[f]indazol-5-yl)ethyl)-N-(1-(hydroxymethyl)cyclopropyl)benzamide level at 15 mg/kg, po. As to conditions: in vivo.

SMILES strings stand for the structures. Calls of active or inactive are those of the source. The calls are words filed in the database; no cut-off is given here.

On to `C[C@]12Cc3cnn(-c4ccc(F)cc4)c3C=C1CC[C@@]2(O)CCc1ccc(F)cc1C(N)=O`, for which the results for the Emax in data set [1], in [6] and in [12] were 73%, 23% and 35%, respectively. For the same compound, in the data set on Rattus norvegicus [2], the Activity result was “Non-toxic”. Moreover, the Drug metabolism result in the data set with Liver microsomes [3] is “Active”; in the data set with Liver microsomes [5], “Active”; in the data set with Liver microsomes [8], “Active”; in the data set with Liver microsomes [9] it was “Not Active”; with Liver microsomes [10] it was “Active”; with Liver microsomes [11], “Active”. Further, the outcome in the data set with Rattus norvegicus [4] was Active. The inhibition constant (Ki) on Glucocorticoid receptor was determined as 3 nM. Besides, the IP amounted to 186 nM in data set [7], 153 nM in data set [13] and 131 nM in [14].

On to `C[C@H]1C[C@@H]2[C@H]([C@@H](O)C[C@@]3(C)[C@H]2CC[C@]3(O)C(=O)CO)[C@@]2(C)C=CC(=O)C=C12` [METHYLPREDNISOLONE], for which the Activity entry in the data set with Rattus norvegicus [15] is on record as “Toxic”. Also, the result in the data set on Rattus norvegicus [16] was Active.

As for `CC1(NC(=O)c2c(F)cccc2CC[C@]2(O)CCC3=Cc4c(cnn4-c4ccc(F)cc4)C[C@@]32C)CC1`, the values for the Emax in data set [1], in [6] and in data set [12] were 81%, 33% and 41%, respectively. At Glucocorticoid receptor, this compound yielded a Ki below 1 nM. In data set [17], the AUC amounted to 64 µM·h. For the same compound, the figures for the IP in data set [7], in data set [13] and in data set [14] were 32 nM, 27 nM and 20 nM, respectively. In the data set on Rattus norvegicus [18], the Drug metabolism came to 3.8 µM·h.
